The source made the active and inactive calls. No cut-off for these calls is given here.
Columns and labels:
SF-268 = experiment: Antitumor activity against human SF268 cells assessed as cell growth inhibition at 10 uM incubated for 48 hrs by sulforhodamine B assay; assay type: functional; settings: read-out: GI
How it was run: (§1)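 NCI Drug Evaluation Branch protocol: primary single-dose screen at 10 μM across a 57-line human cancer panel. Drug exposure is 48 h. Cell growth and viability are read by sulforhodamine B assay. Data are given as a mean graph of percent growth of treated cells and reported as percentage growth inhibition (GI%).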

Carbonic anhydrase 9 = Carbonic anhydrase 9 (Homo sapiens, UniProt Q16790); experiment: Inhibition of recombinant human carbonic anhydrase 9 preincubated with enzyme for 15 mins by phenol red dye based stopped flow CO2 hydrase assay
M14 = experiment: Antitumor activity against human M14 cells assessed as cell growth inhibition at 10 uM incubated for 48 hrs by sulforhodamine B assay; assay type: functional; settings: read-out: GI; how it was run: as §1
A498 = experiment: Antitumor activity against human A498 cells assessed as cell growth inhibition at 10 uM incubated for 48 hrs by sulforhodamine B assay; assay type: functional; settings: read-out: GI; how it was run: as §1
CAKI-1 = experiment: Antitumor activity against human CAKI-1 cells assessed as cell growth inhibition at 10 uM incubated for 48 hrs by sulforhodamine B assay; assay type: functional; settings: read-out: GI; how it was run: as §1
Carbonic anhydrase 12 = Carbonic anhydrase 12 (Homo sapiens, UniProt O43570); experiment: Inhibition of recombinant human carbonic anhydrase 12 preincubated with enzyme for 15 mins by phenol red dye based stopped flow CO2 hydrase assay
DU-145 = experiment: Antitumor activity against human DU-145 cells assessed as cell growth inhibition at 10 uM incubated for 48 hrs by sulforhodamine B assay; assay type: functional; settings: read-out: GI; how it was run: as §1
SK-MEL-2 = experiment: Antitumor activity against human SK-MEL-2 cells assessed as cell growth inhibition at 10 uM incubated for 48 hrs by sulforhodamine B assay; assay type: functional; settings: read-out: GI; how it was run: as §1
NCI/ADR-RES = experiment: Antitumor activity against human NCI/ADR-RES cells assessed as cell growth inhibition at 10 uM incubated for 48 hrs by sulforhodamine B assay; assay type: functional, cell-based; how it was run: as §1
OVCAR-8 = experiment: Antitumor activity against human OVCAR-8 cells assessed as cell growth inhibition at 10 uM incubated for 48 hrs by sulforhodamine B assay; assay type: functional; settings: read-out: GI; how it was run: as §1
T47D = experiment: Antitumor activity against human T-47D cells assessed as cell growth inhibition at 10 uM incubated for 48 hrs by sulforhodamine B assay; assay type: functional; settings: read-out: GI
How it was run: (§2)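 NCI one-dose screen: 57-cell-line panel exposed at 10 μM for 48 h, Drug Evaluation Branch protocol. Growth and viability read by sulforhodamine B; data given as percent growth inhibition from the mean-graph of percent growth of treated cells.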

SK-OV-3 = experiment: Antitumor activity against human SK-OV-3 cells assessed as cell growth inhibition at 10 uM incubated for 48 hrs by sulforhodamine B assay; assay type: functional; settings: read-out: GI; how it was run: as §1
MDA-MB-231 = experiment: Antitumor activity against human MDA-MB-231/ATCC cells assessed as cell growth inhibition at 10 uM incubated for 48 hrs by sulforhodamine B assay; assay type: functional; settings: read-out: GI; how it was run: as §1
[1] = target: Cyclin-dependent kinase 2/cyclin E1 (Homo sapiens, UniProt P24941); experiment: Inhibition of CDK2/cyclin E (unknown origin) expressed in baculovirus infected Sf21 insect cells using histone H1 as substrate in presence of [gamma33P]ATP
Carbonic anhydrase 1 = Carbonic anhydrase 1 (Homo sapiens, UniProt P00915); experiment: Inhibition of recombinant human carbonic anhydrase 1 preincubated with enzyme for 15 mins by phenol red dye based stopped flow CO2 hydrase assay
Malme-3M = experiment: Antitumor activity against human MALME-3M cells assessed as cell growth inhibition at 10 uM incubated for 48 hrs by sulforhodamine B assay; assay type: functional; settings: read-out: GI; how it was run: as §1
LOX IMVI = experiment: Antitumor activity against human LOX IMVI cells assessed as cell growth inhibition at 10 uM incubated for 48 hrs by sulforhodamine B assay; assay type: functional; settings: read-out: GI; how it was run: as §1
786-0 = experiment: Antitumor activity against human 786-0 cells assessed as cell growth inhibition at 10 uM incubated for 48 hrs by sulforhodamine B assay; assay type: functional; settings: read-out: GI; how it was run: as §1
RXF 393 = experiment: Antitumor activity against human RXF 393 cells assessed as cell growth inhibition at 10 uM incubated for 48 hrs by sulforhodamine B assay; assay type: functional; settings: read-out: GI; how it was run: as §1
CCRF-CEM = experiment: Antitumor activity against human CCRF-CEM cells assessed as cell growth inhibition at 10 uM incubated for 48 hrs by sulforhodamine B assay; assay type: functional; settings: read-out: GI; how it was run: as §1
Hs-578T = experiment: Antitumor activity against human HS 578T cells assessed as cell growth inhibition at 10 uM incubated for 48 hrs by sulforhodamine B assay; assay type: functional; settings: read-out: GI; how it was run: as §1
SF-539 = experiment: Antitumor activity against human SF539 cells assessed as cell growth inhibition at 10 uM incubated for 48 hrs by sulforhodamine B assay; assay type: functional; settings: read-out: GI; how it was run: as §1
Carbonic anhydrase 2 = Carbonic anhydrase 2 (Homo sapiens, UniProt P00918); experiment: Inhibition of recombinant human carbonic anhydrase 2 preincubated with enzyme for 15 mins by phenol red dye based stopped flow CO2 hydrase assay
U-251 = experiment: Antitumor activity against human U251 cells assessed as cell growth inhibition at 10 uM incubated for 48 hrs by sulforhodamine B assay; assay type: functional; settings: read-out: GI; how it was run: as §2
RPMI-8226 = experiment: Antitumor activity against human RPMI8226 cells assessed as cell growth inhibition at 10 uM incubated for 48 hrs by sulforhodamine B assay; assay type: functional; settings: read-out: GI; how it was run: as §1
SR = experiment: Antitumor activity against human SR cells assessed as cell growth inhibition at 10 uM incubated for 48 hrs by sulforhodamine B assay; assay type: functional; settings: read-out: GI; how it was run: as §2
SK-MEL-5 = experiment: Antitumor activity against human SK-MEL-5 cells assessed as cell growth inhibition at 10 uM incubated for 48 hrs by sulforhodamine B assay; assay type: functional; settings: read-out: GI; how it was run: as §1
HCT-15 = experiment: Antitumor activity against human HCT15 cells assessed as cell growth inhibition at 10 uM incubated for 48 hrs by sulforhodamine B assay; assay type: functional; settings: read-out: GI; how it was run: as §1
MDA-MB-435 = experiment: Antitumor activity against human MDA-MB-435 cells assessed as cell growth inhibition at 10 uM incubated for 48 hrs by sulforhodamine B assay; assay type: functional; settings: read-out: GI; how it was run: as §1
IGROV-1 = experiment: Antitumor activity against human IGROV1 cells assessed as cell growth inhibition at 10 uM incubated for 48 hrs by sulforhodamine B assay; assay type: functional; settings: read-out: GI; how it was run: as §1
UACC-62 = experiment: Antitumor activity against human UACC-62 cells assessed as cell growth inhibition at 10 uM incubated for 48 hrs by sulforhodamine B assay; assay type: functional; settings: read-out: GI; how it was run: as §2
NCI-H460 = experiment: Antitumor activity against human NCI-H460 cells assessed as cell growth inhibition at 10 uM incubated for 48 hrs by sulforhodamine B assay; assay type: functional; settings: read-out: GI; how it was run: as §1
NCI-H522 = experiment: Antitumor activity against human NCI-H522 cells assessed as cell growth inhibition at 10 uM incubated for 48 hrs by sulforhodamine B assay; assay type: functional; settings: read-out: GI; how it was run: as §1
KM12 = experiment: Antitumor activity against human KM12 cells assessed as cell growth inhibition at 10 uM incubated for 48 hrs by sulforhodamine B assay; assay type: functional; settings: read-out: GI; how it was run: as §1
UO-31 = experiment: Antitumor activity against human UO-31 cells assessed as cell growth inhibition at 10 uM incubated for 48 hrs by sulforhodamine B assay; assay type: functional; settings: read-out: GI; how it was run: as §2
HCT-116 = experiment: Antitumor activity against human HCT116 cells assessed as cell growth inhibition at 10 uM incubated for 48 hrs by sulforhodamine B assay; assay type: functional; settings: read-out: GI; how it was run: as §1
SN12C = experiment: Antitumor activity against human SN12C cells assessed as cell growth inhibition at 10 uM incubated for 48 hrs by sulforhodamine B assay; assay type: functional; settings: read-out: GI; how it was run: as §1
HOP-92 = experiment: Antitumor activity against human HOP92 cells assessed as cell growth inhibition at 10 uM incubated for 48 hrs by sulforhodamine B assay; assay type: functional; settings: read-out: GI; how it was run: as §1
NCI-H322M = experiment: Antitumor activity against human NCI-H322M cells assessed as cell growth inhibition at 10 uM incubated for 48 hrs by sulforhodamine B assay; assay type: functional; settings: read-out: GI; how it was run: as §1
SW-620 = experiment: Antitumor activity against human SW620 cells assessed as cell growth inhibition at 10 uM incubated for 48 hrs by sulforhodamine B assay; assay type: functional; settings: read-out: GI; how it was run: as §2
OVCAR-3 = experiment: Antitumor activity against human OVCAR-3 cells assessed as cell growth inhibition at 10 uM incubated for 48 hrs by sulforhodamine B assay; assay type: functional; settings: read-out: GI; how it was run: as §1
ACHN = experiment: Antitumor activity against human ACHN cells assessed as cell growth inhibition at 10 uM incubated for 48 hrs by sulforhodamine B assay; assay type: functional; settings: read-out: GI; how it was run: as §1
BT-549 = experiment: Antitumor activity against human BT-549 cells assessed as cell growth inhibition at 10 uM incubated for 48 hrs by sulforhodamine B assay; assay type: functional; settings: read-out: GI; how it was run: as §1
CDK9/cyclin T1 = CDK9/cyclin T1 (Homo sapiens, UniProt P50750); experiment: Inhibition of human full-length N-terminal GST/His6-tagged CDK9 (1 to 372 residues)/His6-tagged Cyclin-T1 (1 to 726 residues) expressed in sf9 cells using (YSPTSPS)2KK peptide as substrate in presence of [gamma33P]ATP
SNB-75 = experiment: Antitumor activity against human SNB-75 cells assessed as cell growth inhibition at 10 uM incubated for 48 hrs by sulforhodamine B assay; assay type: functional; settings: read-out: GI; how it was run: as §2

Carbonic anhydrase 1, sequence (P00915 whole entry): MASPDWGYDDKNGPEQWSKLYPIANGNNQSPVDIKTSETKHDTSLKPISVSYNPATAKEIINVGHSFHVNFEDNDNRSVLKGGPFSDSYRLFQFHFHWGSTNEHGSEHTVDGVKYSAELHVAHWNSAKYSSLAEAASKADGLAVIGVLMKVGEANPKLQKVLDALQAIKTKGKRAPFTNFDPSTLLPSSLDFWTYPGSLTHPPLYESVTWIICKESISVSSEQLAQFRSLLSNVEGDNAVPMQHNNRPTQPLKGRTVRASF
Carbonic anhydrase 12, sequence (O43570 whole entry): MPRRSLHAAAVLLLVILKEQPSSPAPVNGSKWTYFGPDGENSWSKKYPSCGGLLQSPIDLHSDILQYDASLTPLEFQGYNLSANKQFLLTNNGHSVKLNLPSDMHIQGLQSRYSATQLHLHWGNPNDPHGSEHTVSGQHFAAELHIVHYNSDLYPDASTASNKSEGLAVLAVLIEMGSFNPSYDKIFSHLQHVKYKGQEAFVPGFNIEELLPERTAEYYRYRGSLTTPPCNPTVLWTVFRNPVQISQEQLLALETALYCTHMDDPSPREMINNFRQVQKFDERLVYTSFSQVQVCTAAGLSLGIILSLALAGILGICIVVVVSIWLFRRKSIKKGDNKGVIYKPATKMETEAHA
CDK9/cyclin T1, sequence (O60563 whole entry, the tested form may be a part): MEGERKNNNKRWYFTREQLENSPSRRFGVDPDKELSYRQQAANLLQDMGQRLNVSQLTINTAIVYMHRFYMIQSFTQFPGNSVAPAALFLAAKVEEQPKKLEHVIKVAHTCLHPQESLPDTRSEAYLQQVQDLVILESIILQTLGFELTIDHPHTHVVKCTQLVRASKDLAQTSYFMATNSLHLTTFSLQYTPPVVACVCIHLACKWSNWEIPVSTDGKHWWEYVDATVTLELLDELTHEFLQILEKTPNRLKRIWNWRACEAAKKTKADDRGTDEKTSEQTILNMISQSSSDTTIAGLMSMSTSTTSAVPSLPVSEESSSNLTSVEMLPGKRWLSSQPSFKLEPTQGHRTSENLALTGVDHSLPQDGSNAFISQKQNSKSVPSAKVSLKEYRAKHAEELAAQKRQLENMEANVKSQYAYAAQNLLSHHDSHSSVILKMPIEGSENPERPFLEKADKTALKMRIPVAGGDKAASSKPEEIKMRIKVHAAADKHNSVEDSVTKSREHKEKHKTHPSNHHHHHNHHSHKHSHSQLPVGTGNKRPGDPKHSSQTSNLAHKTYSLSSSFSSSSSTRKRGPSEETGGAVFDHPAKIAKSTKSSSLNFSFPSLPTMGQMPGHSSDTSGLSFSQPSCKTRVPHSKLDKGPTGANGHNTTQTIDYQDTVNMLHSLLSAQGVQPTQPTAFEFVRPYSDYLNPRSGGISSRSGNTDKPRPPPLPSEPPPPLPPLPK
CDK9/cyclin T1, sequence (P50750 whole entry, the tested form may be a part): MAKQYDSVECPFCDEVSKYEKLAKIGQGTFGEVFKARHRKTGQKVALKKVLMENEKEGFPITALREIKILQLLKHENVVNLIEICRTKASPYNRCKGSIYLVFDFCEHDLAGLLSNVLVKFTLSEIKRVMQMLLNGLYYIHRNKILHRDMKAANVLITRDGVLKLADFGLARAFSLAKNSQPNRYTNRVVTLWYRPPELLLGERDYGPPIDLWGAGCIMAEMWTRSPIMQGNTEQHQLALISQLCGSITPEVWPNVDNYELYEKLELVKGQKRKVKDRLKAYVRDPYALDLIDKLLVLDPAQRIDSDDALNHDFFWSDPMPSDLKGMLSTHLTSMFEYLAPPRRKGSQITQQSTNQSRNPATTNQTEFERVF

For Nc1nn2cc(-c3ccc(F)cc3)[nH]c2c1/N=N/c1ccc(S(N)(=O)=O)cc1, the inhibition of growth at 10 µM (SF-268) was 23%, the Ki (Carbonic anhydrase 9) was 28.4 nM and the inhibition of growth at 10 µM (M14) was 35%. It also gave an inhibition of growth at 10 µM (A498) of 60%, an inhibition of growth at 10 µM (CAKI-1) of 53% and a Ki (Carbonic anhydrase 12) of 18.6 nM. For the same compound, the inhibition of growth at 10 µM (DU-145) was 30%, the inhibition of growth at 10 µM (SK-MEL-2) was 30% and the Activity (NCI/ADR-RES) was “inactive”. For the same compound, the inhibition of growth at 10 µM (OVCAR-8) was 21%, the inhibition of growth at 10 µM (T47D) was 22% and the inhibition of growth at 10 µM (SK-OV-3) was 26%. For the same compound, the inhibition of growth at 10 µM (MDA-MB-231) was 25%, the IC50 [1] was > 12500 nM and the Ki (Carbonic anhydrase 1) was 769 nM. It also gave an inhibition of growth at 10 µM (Malme-3M) of 42%, an inhibition of growth at 10 µM (LOX IMVI) of 36% and an inhibition of growth at 10 µM (786-0) of 32%. The inhibition of growth at 10 µM (RXF 393) was 40%, the inhibition of growth at 10 µM (CCRF-CEM) was 33% and the inhibition of growth at 10 µM (Hs-578T) was 33%. It also gave an inhibition of growth at 10 µM (SF-539) of 27%, a Ki (Carbonic anhydrase 2) of 33.8 nM and an inhibition of growth at 10 µM (U-251) of 24%. The inhibition of growth at 10 µM (RPMI-8226) was 27%, the inhibition of growth at 10 µM (SR) was 33% and the inhibition of growth at 10 µM (SK-MEL-5) was 23%. The inhibition of growth at 10 µM (HCT-15) was 40%, the inhibition of growth at 10 µM (MDA-MB-435) was 22% and the inhibition of growth at 10 µM (IGROV-1) was 38%. The inhibition of growth at 10 µM (UACC-62) was 29%, the inhibition of growth at 10 µM (NCI-H460) was 41% and the inhibition of growth at 10 µM (NCI-H522) was 45%. For the same compound, the inhibition of growth at 10 µM (KM12) was 27%, the inhibition of growth at 10 µM (UO-31) was 42% and the inhibition of growth at 10 µM (HCT-116) was 37%. It also gave an inhibition of growth at 10 µM (SN12C) of 31%, an inhibition of growth at 10 µM (HOP-92) of 25% and an inhibition of growth at 10 µM (NCI-H322M) of 58%. The inhibition of growth at 10 µM (SW-620) was 23%, the inhibition of growth at 10 µM (OVCAR-3) was 21% and the inhibition of growth at 10 µM (ACHN) was 48%. For the same compound, the inhibition of growth at 10 µM (BT-549) was 26%, the IC50 (CDK9/cyclin T1) was > 12500 nM and the inhibition of growth at 10 µM (SNB-75) was 44%.

— ChEMBL document CHEMBL4680175, “Sulfonamide-based ring-fused analogues for CAN508 as novel carbonic anhydrase inhibitors endowed with antitumor activity: Design, synthesis, and in vitro biological evaluation” (Eur J Med Chem, 2020)
